This is an account of results in ChEMBL document CHEMBL1143850, “Direct inactivation of human immunodeficiency virus type 1 by a novel small-molecule entry inhibitor, DCM205” (Antimicrob Agents Chemother, 2007).

The test system of assay [1] is Human immunodeficiency virus 1. The assay is described as follows: Antiviral activity against HIV1 NL43 in HeLa H1-JC.37 cells after 2 hrs by focal infectivity assay. The class given is functional, organism-based. In short, it runs like this: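 NL4-3 stock (10^5 FFU/ml) was preincubated with drug (0–30 µM) for 2 h at 37°C, then diluted 400-fold in DMEM/0.1% FBS so drug fell below inhibitory levels. The mixture was added to HeLa H1-JC.37 cells for 2 h adsorption. FBS was raised to 10% and cells were incubated 4 days. Focus immunostaining followed, with five replicate wells per concentration.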

The test system of assay [2] is Human immunodeficiency virus 1. Nature of the assay: Antiviral activity against HIV1 NL43 in PBMCs after 2 hrs by p24 antigen capture ELISA. The class given is functional, organism-based. In short, it runs like this:
(§1)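 NL4-3 was preincubated with drug for 2 h at 37°C and diluted 400-fold in medium with 0.1% FBS. It was added to CEMx174 (5 x 10^4/well), PHA-stimulated PBMCs (1 x 10^4/well) or HeLa H1-JC.37 cells (4.5 x 10^4/well) for 2 h. Cells were washed twice by centrifugation, resuspended in 10% FBS, and cultured 4 days at 37°C. Supernatant p24 was measured by antigen-capture ELISA.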

Assay [3] deals with Human immunodeficiency virus 1. The assay is described as follows: Antiviral activity against HIV1 NL43 in CEMx174 cells after 2 hrs by p24 antigen capture ELISA. The class given is functional, organism-based. In short, it runs like this:
as §1
For orientation: In an ELISA, binding on a coated surface is turned into a signal by an enzyme label.

Assay [4] relates to Human immunodeficiency virus 1. The assay is described as follows: Antiviral activity against HIV1 NL43 in HeLa H1-JC.37 cells after 2 hrs by p24 antigen capture ELISA. The class given is functional, organism-based. In short, it runs like this: as §1
Assay [5] relates to Human immunodeficiency virus 1. Nature of the assay: Antiviral activity against HIV1 NL43 in HeLa H1-JC.37 cells pretreated for 2 hrs before viral challenge by FIA. The class given is functional, organism-based. The essentials:
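HeLa H1-JC.37 cells (4.5 x 10^3/well, seeded overnight) were exposed to drug in DMEM/0.1% FBS for 2 h, then washed twice. They were infected with 20–60 FFU NL4-3 for 2 h. Volume was brought to 200 µl at 10% FBS and cells were incubated 4 days at 37°C. Readout was focus counting. A control arm added drug together with virus.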

Assay [6] concerns Human immunodeficiency virus 1. The assay is described as follows: Binding affinity to HIV1 ogp140 by SPR competition study in presence of gp41 MAb 5F3. In short, it runs like this:
(§2)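 SPR was run at 25°C in HBS-P (pH 7.4). MAbs (10 µg/ml) were captured on immobilized goat anti-human Ig. 50 nM oligomeric gp140 was preincubated 30 min with 0, 1, 5 or 10 µM drug, then injected 1 min at 20 µl/min with 2 min dissociation. Surfaces were regenerated with 146 mM H3PO4. Responses were double-referenced and normalized to MAb capture level.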

In assay [7] the test system is Human immunodeficiency virus 1. Nature of the assay: Binding affinity to HIV1 ogp140 by SPR competition study in presence of gp41 MAb F240. The essentials:
as §2
Background: In SPR one partner is held on a chip, and binding of the other changes the refractive index at the surface.

Assay [8] deals with Human immunodeficiency virus 1. The assay is described as follows: Antiviral activity against B clade R5 tropic HIV1 BaL in HeLa H1-JC.37 cells by focal infectivity assay. The class given is functional, organism-based. The conditions noted are these: Human immunodeficiency virus 1, BaL. In short, it runs like this: (§3)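 HeLa H1-JC.37 cells were seeded at 4.5 x 10^3/well and grown overnight at 37°C. Drug was added in DMEM/0.1% FBS for 1 h. Cells then adsorbed 20–60 FFU of virus with drug for 1–2 h. FBS was raised to 10% with drug held constant, then cells were incubated 4 days. Foci were immunostained and counted as % of no-drug control. EC50 came from a regression line; ≥5 wells, ≥3 experiments.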

Assay [9] concerns Human immunodeficiency virus 1. Nature of the assay: Antiviral activity against B clade X4 tropic HIV1 HXBc2 in HeLa H1-JC.37 cells by focal infectivity assay. The conditions noted are these: Human immunodeficiency virus 1, HXBc2, HeLa. The class given is functional, organism-based. The essentials: as §3
Assay [10] relates to Human immunodeficiency virus 1. Nature of the assay: Antiviral activity against B clade X4 R5 tropic HIV1 89.6 in HeLa H1-JC.37 cells by focal infectivity assay. The class given is functional, organism-based. The conditions noted are these: Human immunodeficiency virus 1, 89.6, HeLa. In short, it runs like this:
as §3

In assay [11] the test system is Human immunodeficiency virus 1. The assay is described as follows: Antiviral activity against A clade R5 tropic HIV1 92RW016 in HeLa H1-JC.37 cells by focal infectivity assay. The class given is functional, organism-based. The conditions noted are these: Human immunodeficiency virus 1, 92RW016, HeLa. In short, it runs like this:
as §3

Assay [12] deals with Human immunodeficiency virus 1. Nature of the assay: Antiviral activity against B clade R5 tropic HIV1 SF162 in HeLa H1-JC.37 cells by focal infectivity assay. The class given is functional, organism-based. The conditions noted are these: Human immunodeficiency virus 1, SF162, HeLa. In short, it runs like this:
as §3

Assay [13] deals with Human immunodeficiency virus 1. The assay is described as follows: Antiviral activity against B clade X4 R5 tropic HIV1 92HT593 in HeLa H1-JC.37 cells by focal infectivity assay. The class given is functional, organism-based. The conditions noted are these: Human immunodeficiency virus 1, 92HT593, HeLa. The essentials: as §3
Assay [14] has as its system Human immunodeficiency virus 1. Nature of the assay: Antiviral activity against B clade R5 tropic HIV1 92TH014 in HeLa H1-JC.37 cells by focal infectivity assay. The conditions noted are these: Human immunodeficiency virus 1, 92TH014, HeLa; in the assay text read “dual tropic” for “R5 tropic”. The class given is functional, organism-based. In short, it runs like this:
as §3

The subject of assay [15] is Human immunodeficiency virus 1. Nature of the assay: Antiviral activity against C clade R5 tropic HIV1 97ZA009 in HeLa H1-JC.37 cells by focal infectivity assay. The class given is functional, organism-based. The conditions noted are these: Human immunodeficiency virus 1, 97ZA009, HeLa. In short, it runs like this:
as §3

Assay [16] deals with Human immunodeficiency virus 1. Nature of the assay: Antiviral activity against C clade R5 tropic HIV1 98TZ013 in HeLa H1-JC.37 cells by focal infectivity assay. The class given is functional, organism-based. The conditions noted are these: Human immunodeficiency virus 1, 98TZ013, HeLa. The essentials:
as §3

For assay [17], the system named is Human immunodeficiency virus 1. The assay is described as follows: Antiviral activity against E clade R5 tropic HIV1 93TH078 in HeLa H1-JC.37 cells by focal infectivity assay. The conditions noted are these: Human immunodeficiency virus 1, 93TH078, HeLa. The class given is functional, organism-based. In short, it runs like this:
as §3

Assay [18] can be described thus: Cytotoxicity against human HeLa H1-JC.37 cells. The class given is cell-based.
Assay [19] relates to Human immunodeficiency virus 1. The assay is described as follows: Antiviral activity against B clade X4 tropic HIV1 NL43 in HeLa H1-JC.37 cells by focal infectivity assay. The class given is functional, organism-based. The conditions noted are these: Human immunodeficiency virus 1, NL43, HeLa. In short, it runs like this: as §3
Assay [20] deals with Simian immunodeficiency virus. The assay is described as follows: Antiviral activity against R5 tropic SIV mac239 in HeLa H1-JC.37 cells by focal infectivity assay. The class given is functional, organism-based. In short, it runs like this: as §3
The subject of assay [21] is Human immunodeficiency virus 1. The assay is described as follows: Binding affinity to HIV1 ogp140 at by SPR competition study in presence of gp120 MAb b12.

Active and inactive are the calls of the source. No cut-off for these calls is given here.

Usually EC50 stands for the concentration giving half of the maximal effect. The low end stands for a more potent agent, the high end for a less potent agent. Broadly, the IC50 is the concentration that gives 50% inhibition. Low readings indicate higher potency, high ones lower potency. Turning to `O=S(=O)(/C=C/c1cc(O)c(O)c(O)c1)CS(=O)(=O)/C=C/c1cc(O)c(O)c(O)c1`, the result in [1], in assay [2], in assay [3], in assay [4], in [6] and in assay [7] was Active. In addition, the result in [21] was Active. The result in assay [5] was inactive. Moreover, the concentration for a half-maximal effect (EC50) in assay [8] was 0.85 µM; in assay [9] it was 0.53 µM; in assay [10], 0.41 µM; in [11], 0.7 µM; in assay [12], 0.4 µM; in [13] it was 0.34 µM. Besides, the EC50 in [14] turned out to be 0.19 µM; in [15], 2.3 µM; in assay [16], 0.19 µM; in [17], 0.5 µM; in assay [19] it was 0.33 µM; in assay [20], 1.2 µM. For the same molecule, it took 170 µM to reach half-maximal inhibition in [18] (IC50).
